# Columns and labels:
# [1] = biological target: Bromodomain-containing protein 4 (Homo sapiens, UniProt O60885); assay: Inhibition of FAM-labeled ZBA248 binding to recombinant human BRD4 bromodomain 1 (44 to 168 residues) expressed in Rosetta2 Escherichia coli DE3 cells after 30 mins by fluorescence polarization assay
# How it was run: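 Recombinant human BRD4 BD1 (residues 44−168) in a fluorescence polarization competitive binding assay, run as described in earlier work.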
# MOLM-13 = assay: Growth inhibition of human MOLM13 cells after 4 days by WST-8 assay; assay type: functional, cell-based; details: MOLM-13, 96 h
# How it was run: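 Leukemia cells, used within 3 months of thaw, were seeded at 10 000 cells/well and exposed to serially diluted compound in culture medium for 4 days. WST-8 reagent was added at 10% (v/v) final for 1−3 h, and absorbance was read at 450 nm. Readings were normalized to DMSO-treated cells, and the IC50 was fitted by nonlinear regression.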
# MDA-MB-231 [2] = assay: Growth inhibition of human MDA-MB-231 cells after 4 days by WST-8 assay; assay type: functional, cell-based; details: MDA-MB-231, 96 h
# How it was run: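 Cells used within 3 months of thaw. Breast cancer cells seeded at 3000 cells/well, then serially diluted compound added, cultured 4 days. Growth read by WST-8 (10% v/v final, 1−3 h, 450 nm). Readings normalized to DMSO-treated cells. IC50 by nonlinear regression.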
# MDA-MB-231 [3] = assay: Antitumor activity against human MDA-MB-231 cells xenografted in SCID mouse assessed as tumor growth inhibition at 50 mg/kg administered via oral gavage measured on day 44; assay type: functional; details: MDA-MB-231, po, 1056 h, read-out: TGI
# How it was run: (§1)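 Each SCID mouse received a single dorsal subcutaneous tumor of 5 × 10⁶ RS4;11 or MDA-MB-231 cells in 50% Matrigel. At about 100 mm3, mice were randomised to treatment or vehicle control groups. Dosing was by oral gavage at the stated schedules. Tumor volume was L × W²/2, and body weight was tracked. TGI versus vehicle at end of treatment was tested by unpaired two-tailed t-test.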
# RS4-11 = assay: Antitumor activity against human RS4:11 cells xenografted in SCID mouse assessed as tumor growth inhibition at 50 mg/kg administered via oral gavage measured on day 35; assay type: functional; details: RS4-11, po, 840 h, read-out: TGI; how it was run: as §1
# [4] = Plasma concentration in SCID mouse xenografted with human MDA-MB-231 cells at 50 mg/kg administered via oral gavage measured after 6 hrs; assay type: ADME, organism-based
# How it was run: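 SCID mice carrying MDA-MB-231 tumors dosed orally at 50 mg/kg. Plasma drug level determined by LC-MS/MS (positive-ion MRM, C18 column, formic acid/acetonitrile gradient). Value is the mean from two mice per time point.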
# [5] = Plasma concentration in SCID mouse xenografted with human MDA-MB-231 cells at 50 mg/kg administered via oral gavage measured after 0.5 hrs; assay type: ADME, organism-based
# How it was run: (§2)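 Limited PK in SCID mice bearing MDA-MB-231 tumors, 50 mg/kg given by oral gavage. Plasma and tumor tissue drug levels measured at two time points per compound. Values are the mean of two mice/tumors per time point.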
# [6] = Drug uptake in tumor of SCID mouse xenografted with human MDA-MB-231 cells at 50 mg/kg administered via oral gavage measured after 6 hrs; assay type: ADME, organism-based, Neoplasm; details: read-out: Drug uptake; how it was run: as §2
# [7] = Drug uptake in tumor of SCID mouse xenografted with human MDA-MB-231 cells at 50 mg/kg administered via oral gavage measured after 0.5 hrs; assay type: ADME, organism-based, Neoplasm; details: read-out: Drug uptake; how it was run: as §2
# [8] = Plasma concentration in SCID mouse xenografted with human MDA-MB-231 cells at 50 mg/kg administered via oral gavage measured after 1 hr; assay type: ADME, organism-based; how it was run: as §2
# [9] = Drug uptake in tumor of SCID mouse xenografted with human MDA-MB-231 cells at 50 mg/kg administered via oral gavage measured after 1 hr; assay type: ADME, organism-based, Neoplasm; details: read-out: Drug uptake; how it was run: as §2
SMILES,IC50 [1] [nM],Ki [1] [nM],IC50 (MOLM-13) [nM],IC50 (MDA-MB-231 [2]) [nM],further results
COc1cc2c(cc1-c1c(C)noc1C)[nH]c1nc(C)nc(Nc3nn(C)c4ccc(F)cc34)c12,–,16.7,–,–,–
Cc1sc2c(c1C)C(c1ccc(Cl)cc1)=N[C@@H](CC(=O)Nc1ccc(O)cc1)c1nnc(C)n1-2 [BIRABRESIB],–,–,–,–,inhibition in vivo at 50 mg/kg (MDA-MB-231 [3]): 21%; inhibition in vivo at 50 mg/kg (RS4-11): 33%
COc1cc2c(cc1-c1c(C)noc1C)[nH]c1nc(C)nc(Nc3cc(C)nn3C(C)(C)C)c12,4.4,< 1,10.6,13.9,concentration at 6 h [4]: 127 ng/mL; concentration at 0.5 h [5]: 3680 ng/mL; concentration at 6 h [6]: 621 ng/g; concentration at 0.5 h [7]: 5230 ng/g
COc1cc2c(cc1-c1c(C)noc1C)[nH]c1nc(C)nc(Nc3cc(C(C)(C)C)nn3C)c12,10.5,1.2,23,23.5,concentration at 1 h [8]: 923 ng/mL; concentration at 6 h [4]: 458 ng/mL; concentration at 1 h [9]: 305 ng/g; concentration at 6 h [6]: 268 ng/g
COc1cc2c(cc1-c1c(C)noc1C)[nH]c1nc(C)nc(Nc3cc(C)nn3C3CCC3)c12,14.3,2.6,38.8,26,–
COc1cc2c(cc1-c1c(C)noc1C)[nH]c1nc(C)nc(Nc3nn(C)c4cccnc34)c12,229,78,–,–,–
COc1cc2c(cc1-c1c(C)noc1C)[nH]c1nc(C)nc(Nc3nn(CCO)c4ccccc34)c12,9.8,1,–,–,–
COc1cc2c(cc1-c1c(C)noc1C)[nH]c1nc(C)nc(Nc3c(C)c(C4CC4)nn3C)c12,51.7,15.8,201,319,–
COc1cc2c(cc1-c1c(C)noc1C)[nH]c1nc(C)nc(Nc3nn(C)c4c3CCCC4)c12,–,< 1,41.9,58.3,–
COc1cc2c(cc1-c1c(C)noc1C)[nH]c1nc(C)nc(Nc3cc(C)nn3C(C)C)c12,–,0.5,5,29.6,–
COc1cc2c(cc1-c1c(C)noc1C)[nH]c1nc(C)nc(Nc3nn(C)c4cccc(F)c34)c12,–,21.5,–,–,–
COc1cc2c(cc1-c1c(C)noc1C)[nH]c1nc(C)nc(Nc3c4c(nn3C)CCC4)c12,5.5,< 1,5,67,concentration at 1 h [8]: 4880 ng/mL; concentration at 6 h [4]: 1580 ng/mL; concentration at 1 h [9]: 1510 ng/g; concentration at 6 h [6]: 600 ng/g
COc1cc2c(cc1-c1c(C)noc1C)[nH]c1nc(C)nc(Nc3cc(C)n(C)n3)c12,24.9,6.3,30.7,81.1,–
COc1cc2c(cc1-c1c(C)noc1C)[nH]c1nc(C)nc(Nc3cc(C(C)C)nn3C)c12,–,< 1,11.7,26,concentration at 1 h [8]: 6240 ng/mL; concentration at 6 h [4]: 1870 ng/mL; concentration at 1 h [9]: 736 ng/g; concentration at 6 h [6]: 166 ng/g
COc1cc2c(cc1-c1c(C)noc1C)[nH]c1nc(C)nc(Nc3cc(C(C)(C)C(F)(F)F)nn3C)c12,13.8,2.4,75,164,–

# Now from value to compound, other results behind:
IC50 [1] [nM],Ki [1] [nM],IC50 (MOLM-13) [nM],IC50 (MDA-MB-231 [2]) [nM],SMILES,further results
228,77.9,–,–,COc1cc2c(cc1-c1c(C)noc1C)[nH]c1nc(C)nc(Nc3nn(C)c4ccncc34)c12,–
15.8,3.1,56,156,COc1cc2c(cc1-c1c(C)noc1C)[nH]c1nc(C)nc(Nc3cc(C(F)(F)F)nn3C)c12,–
95.2,31,–,–,COc1cc2c(cc1-c1c(C)noc1C)[nH]c1nc(C)nc(Nc3nn(C)c4c(F)cccc34)c12,–
4,< 1,17.7,25,COc1cc2c(cc1-c1c(C)noc1C)[nH]c1nc(C)nc(Nc3cc(C)nn3C3CCCC3)c12,–
9.1,0.7,–,–,COc1cc2c(cc1-c1c(C)noc1C)[nH]c1nc(C)nc(Nc3nn(C)c4ccccc34)c12,–
4.9,< 1,11.3,17.5,COc1cc2c(cc1-c1c(C)noc1C)[nH]c1nc(C)nc(Nc3c4c(nn3C)CCCC4)c12,concentration at 1 h [8]: 2980 ng/mL; concentration at 6 h [4]: 1150 ng/mL; concentration at 1 h [9]: 466 ng/g; concentration at 6 h [6]: 132 ng/g
11.8,1.7,–,–,COc1cc2c(cc1-c1c(C)noc1C)[nH]c1nc(C)nc(Nc3n[nH]c4ccccc34)c12,–
20.8,4.9,–,–,COc1cc2c(cc1-c1c(C)noc1C)[nH]c1nc(C)nc(Nc3nn(C)c4ncccc34)c12,–
87.6,28.4,–,–,COc1cc2c(cc1-c1c(C)noc1C)[nH]c1nc(C)nc(Nc3nn(C)c4cc(F)ccc34)c12,–
9.4,0.8,10.3,55.1,COc1cc2c(cc1-c1c(C)noc1C)[nH]c1nc(C)nc(Nc3cc(C)nn3C)c12,–
12.8,2,26.6,63.2,COc1cc2c(cc1-c1c(C)noc1C)[nH]c1nc(C)nc(Nc3cc(C4CCC4)nn3C)c12,–
16.8,3.4,15.4,26.3,CCn1nc(C)cc1Nc1nc(C)nc2[nH]c3cc(-c4c(C)noc4C)c(OC)cc3c12,–
196,66.5,–,–,COc1ccc2c(Nc3nc(C)nc4[nH]c5cc(-c6c(C)noc6C)c(OC)cc5c34)nn(C)c2c1,–
